Laboratory results taken from ChEMBL document CHEMBL4706681, “New 2-Pyrazoline and Hydrazone Derivatives as Potent and Selective Monoamine Oxidase A Inhibitors” (J Med Chem, 2021).

Columns and labels:
[1] = Ex vivo inhibition of MAOA in CD1 mouse brain homogenates assessed as MAOA level at 10 mg/kg, po administered via gavage for 7 days and measured 1 hr post last dose by monoamine oxidase assay (reference value: 0.39 +/- 0.04 nmol/min/mg); assay type: functional; conditions: time 7 day
[2] = Ex vivo inhibition of MAOA in CD1 mouse brain homogenates assessed as 5-HT levels at 3 mg/kg, po administered via gavage for 7 days and measured 1 hr post last dose by ELISA kit method (reference value: 0.78 +/- 0.01 ug/g); assay type: functional; conditions: time 7 day
[3] = Ex vivo inhibition of MAOA in CD1 mouse brain homogenates assessed as 5-HT levels at 10 mg/kg, po administered via gavage for 7 days and measured 1 hr post last dose by ELISA kit method (reference value: 0.78 +/- 0.01 ug/g); assay type: functional; conditions: time 7 day
[4] = Ex vivo inhibition of MAOA in CD1 mouse brain homogenates assessed as MAOA level at 1 mg/kg, po administered via gavage for 7 days and measured 1 hr post last dose by monoamine oxidase assay (reference value: 0.39 +/- 0.04 nmol/min/mg); assay type: functional; conditions: time 7 day
[5] = molecular target: T1, Amine oxidase [flavin-containing] B (Homo sapiens, UniProt P27338); experiment: Reversible inhibition of human MAO-B assessed as residual enzyme activity at 4 fold IC50 incubated for 15 mins and measured 24 hrs post dialysis relative to control; conditions: 24.25 h, time 1455 min
T1 sequence (P27338 whole entry): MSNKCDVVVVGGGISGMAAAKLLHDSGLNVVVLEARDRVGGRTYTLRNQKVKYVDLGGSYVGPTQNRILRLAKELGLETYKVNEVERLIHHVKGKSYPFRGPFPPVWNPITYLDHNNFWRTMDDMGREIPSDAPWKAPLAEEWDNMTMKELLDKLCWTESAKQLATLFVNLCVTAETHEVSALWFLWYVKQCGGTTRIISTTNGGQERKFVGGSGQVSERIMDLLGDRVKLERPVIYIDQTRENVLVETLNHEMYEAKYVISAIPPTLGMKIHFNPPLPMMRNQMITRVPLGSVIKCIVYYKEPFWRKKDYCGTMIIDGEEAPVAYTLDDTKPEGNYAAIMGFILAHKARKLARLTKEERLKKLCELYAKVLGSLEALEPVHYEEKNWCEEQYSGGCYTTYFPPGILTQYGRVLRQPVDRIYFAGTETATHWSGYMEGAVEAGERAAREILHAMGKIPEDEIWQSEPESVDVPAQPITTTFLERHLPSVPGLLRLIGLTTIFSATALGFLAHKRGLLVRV
How it was run: (§1)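 Dialysed (MWCO 12 000) at 4 °C for 24 h against 100 mM potassium phosphate pH 7.4, 5% sucrose, buffer changed twice. Dialysed and undialysed mixtures assayed together; residual activity from triplicates.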

[6] = Ex vivo inhibition of MAOA in CD1 mouse brain homogenates assessed as MAOA level at 3 mg/kg, po administered via gavage for 7 days and measured 1 hr post last dose by monoamine oxidase assay (reference value: 0.39 +/- 0.04 nmol/min/mg); assay type: functional; conditions: time 7 day
[7] = Ex vivo inhibition of MAOA in CD1 mouse brain homogenates assessed as inhibition of 5-HT deamination by measuring 5-HIAA metabolite levels by using at 10 mg/kg, po administered via gavage for 7 days and measured 1 hr post last dose by HPLC analysis (reference value: 0.33 +/- 0.02 ug/g); assay type: functional; conditions: time 7 day
[8] = molecular target: T1, Amine oxidase [flavin-containing] B; experiment: Reversible inhibition of human MAO-B assessed as residual enzyme activity at 4 fold IC50 incubated for 15 mins and measured before dialysis relative to control; how it was run: as §1
[9] = Cytotoxicity against human HepG2 cells assessed as cell viability at 7.5 uM incubated for 2 hrs by MTT assay relative to control; assay type: cell-based; conditions: read-out: Activity
How it was run: (§2)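 HepG2 human hepatoma cells; viability read by MTT assay, with 0.1% DMSO as vehicle control. Viability given as % of control, mean ± SEM (n = 3); p < 0.05 taken as significant.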

[10] = Ex vivo inhibition of MAOA in CD1 mouse brain homogenates assessed as inhibition of 5-HT deamination by measuring 5-HIAA metabolite levels by using at 1 mg/kg, po administered via gavage for 7 days and measured 1 hr post last dose by HPLC analysis (reference value: 0.33 +/- 0.02 ug/g); assay type: functional; conditions: time 7 day
[11] = molecular target: T2, Amine oxidase [flavin-containing] A (Homo sapiens, UniProt P21397); experiment: Reversible inhibition of human MAO-A assessed as residual enzyme activity at 4 fold IC50 incubated for 15 mins and measured before dialysis by dialysis method relative to control; how it was run: as §1
T2 sequence (P21397 whole entry): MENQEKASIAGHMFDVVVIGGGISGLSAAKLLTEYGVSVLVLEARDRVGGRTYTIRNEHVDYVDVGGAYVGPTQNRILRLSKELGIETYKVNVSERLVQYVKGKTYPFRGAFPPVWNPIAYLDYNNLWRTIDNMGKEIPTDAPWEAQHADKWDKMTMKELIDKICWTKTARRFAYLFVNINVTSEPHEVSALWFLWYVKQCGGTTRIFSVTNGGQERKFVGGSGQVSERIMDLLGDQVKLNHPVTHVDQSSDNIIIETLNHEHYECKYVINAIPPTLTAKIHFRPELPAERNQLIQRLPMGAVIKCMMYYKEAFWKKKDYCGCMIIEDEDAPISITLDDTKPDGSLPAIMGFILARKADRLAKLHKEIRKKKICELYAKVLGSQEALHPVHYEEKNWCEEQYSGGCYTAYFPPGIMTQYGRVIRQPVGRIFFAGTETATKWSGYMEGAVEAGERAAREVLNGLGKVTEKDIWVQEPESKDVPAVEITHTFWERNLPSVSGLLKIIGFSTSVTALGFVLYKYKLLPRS

[12] = molecular target: T2, Amine oxidase [flavin-containing] A; experiment: Reversible inhibition of human MAO-A assessed as residual enzyme activity at 4 fold IC50 incubated for 15 mins and measured 24 hrs post dialysis by dialysis method relative to control; conditions: 24.25 h, time 1455 min; how it was run: as §1
[13] = Cytotoxicity against human HepG2 cells assessed as cell viability at 15 uM incubated for 2 hrs by MTT assay relative to control; assay type: cell-based; conditions: read-out: Activity; how it was run: as §2
[14] = Ex vivo inhibition of MAOA in CD1 mouse brain homogenates assessed as inhibition of 5-HT deamination by measuring 5-HIAA metabolite levels by using at 3 mg/kg, po administered via gavage for 7 days and measured 1 hr post last dose by HPLC analysis (reference value: 0.33 +/- 0.02 ug/g); assay type: functional; conditions: time 7 day
[15] = Cytotoxicity against human HepG2 cells assessed as cell viability at 30 uM incubated for 2 hrs by MTT assay relative to control; assay type: cell-based; conditions: read-out: Activity; how it was run: as §2
[16] = Ex vivo inhibition of MAOA in CD1 mouse brain homogenates assessed as 5-HT levels at 1 mg/kg, po administered via gavage for 7 days and measured 1 hr post last dose by ELISA kit method (reference value: 0.78 +/- 0.01 ug/g); assay type: functional; conditions: time 7 day
[17] = Ex vivo inhibition of MAOA in CD1 mouse brain homogenates assessed as 5-HT levels at 20 mg/kg, po administered as single acute dose via gavage and measured after 1 hr by ELISA kit method (reference value: 0.80 +/- 0.006 ug/g); assay type: functional

SMILES | Activity [1] | Activity [2] | Activity [3] | Activity [4] | Activity [5] | Activity [6] | Activity [7] | Activity [8] | viability at 2 h, 7.5 µM [9] | Activity [10] | Activity [11] | Activity [12] | viability at 2 h, 15 µM [13] | Activity [14] | viability at 2 h, 30 µM [15] | Activity [16] | Activity [17]
COc1ccc(C2=NN(C(=O)Cn3c(=O)oc4ccc(C)cc43)C(c3cccc(OC)c3OC)C2)cc1 (stereo not drawn) | 0.27 nmol/min/mg | 0.85 µg/g | 0.99 µg/g | 0.39 nmol/min/mg | 94.16% | 0.34 nmol/min/mg | 0.29 µg/g | 74.19% | 101% | 0.32 µg/g | 22.16% | 92.55% | 99.6% | 0.3 µg/g | 84.9% | 0.8 µg/g | 
O=C(NCCN1CCOCC1)c1ccc(Cl)cc1 [MOCLOBEMIDE] | 0.4 nmol/min/mg | 0.79 µg/g | 0.82 µg/g | 0.41 nmol/min/mg | 89.55% | 0.41 nmol/min/mg | 0.3 µg/g | 88% | 90.8% | 0.33 µg/g | 36% | 93.77% | 88.5% | 0.32 µg/g | 86% | 0.78 µg/g | 0.83 µg/g
